ChEMBL document CHEMBL2439985, “Multifunctional cyclic D,L-α-peptide architectures stimulate non-insulin dependent glucose uptake in skeletal muscle cells and protect them against oxidative stress” (J Med Chem, 2013)

Key:
[1] = Antioxidant activity assessed as inhibition of H2O2-induced ROS production by DCFH assay; assay type: functional
In short: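 DCFH oxidation assay: H2O2 (0.5 mM) was incubated with DCFH with or without the test agent, and the DCF formed was read fluorometrically. Free His and Trolox served as controls.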

[2] = Antioxidant activity assessed as inhibition of H2O2-induced hydroxyl radical formation by EPR spectroscopic analysis in presence of Fe2+; assay type: functional
In short: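 Hydroxyl radicals came from a Fenton reaction: H2O2 (10 mM), FeSO4·7H2O (10 mM) and DMPO spin trap (40 mM), with peptide at 1−1000 μM. Samples were diluted in 15 mM phosphate buffer, pH 7.4, and read immediately by EPR. The spin-adduct signal was integrated.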

[3] = Potency index, ratio of Histidine EC50 to compound EC50 for inhibition of H2O2-induced ROS production; assay type: functional
[4] = Induction of self-assembly of the compound in phosphate buffer at 100 uM after 2 days by uranyl acetate staining-based TEM analysis; assay type: physicochemical; details: 48 h
In short: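 Peptide (100 μM) was aged 2 days in phosphate buffer and negatively stained 30 s with 2% uranyl acetate. Nanotube formation was examined by TEM at 120 kV.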

[5] = Drug degradation in H2O2 solution at 2.7 mM after 1 month by HPLC/MS/NMR analysis in presence of Fe2+; assay type: physicochemical; details: H2O2 solution with Fe2+; read-out: Drug degradation

| EC50 [1] | EC50 [2] | Activity [4] | degraded at 730.5 h [5] | Compound | Ratio EC50 [3] |
| --- | --- | --- | --- | --- | --- |
| 0.35 µM |  |  |  | Cc1c(C)c2c(c(C)c1O)CCC(C)(C(=O)O)O2 (centres undefined) [TROLOX] |  |
| 6 µM | 100 µM |  |  | N[C@@H](Cc1c[nH]cn1)C(=O)O [HISTIDINE] |  |
| 0.2 µM |  |  |  | NCCCC[C@H]1NC(=O)[C@H](Cc2c[nH]cn2)NC(=O)[C@@H](Cc2c[nH]c3ccccc23)NC(=O)[C@H](Cc2c[nH]c3ccccc23)NC(=O)[C@@H](Cc2c[nH]cn2)NC(=O)[C@H](Cc2c[nH]cn2)NC(=O)[C@@H](Cc2c[nH]cn2)NC(=O)[C@H](CO)NC1=O | 30 |
| 0.4 µM | 3 µM | Active | < 5% | NCCCC[C@H]1NC(=O)[C@H](Cc2c[nH]cn2)NC(=O)[C@@H](Cc2c[nH]cn2)NC(=O)[C@H](Cc2c[nH]cn2)NC(=O)[C@@H](Cc2c[nH]cn2)NC(=O)[C@H](Cc2c[nH]c3ccccc23)NC(=O)[C@@H](Cc2c[nH]c3ccccc23)NC(=O)[C@H](Cc2c[nH]cn2)NC1=O |  |
